In ChEMBL document CHEMBL1129476, “In vivo activity and hydrophobicity of cytostatic aziridinyl quinones” (J Med Chem, 1996):

Legend:
[1] = E1/2 for the half-wave potential at pH=7.0 in V57; assay type: ADME
[2] = Observed rate of hydrolysis (logKobs) (pH=4.0); assay type: ADME
In short: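 Hydrolysis followed by cyclic voltammetry at 20 °C in deaerated 0.1 M acetate buffers (pH 5.0–3.5) or 0.02 M NaH2PO4 (pH 3.5, 3.0), ionic strength 0.1 M (NaNO3). Decrease of the parent cathodic peak tracked over time. Pseudo-first-order kobs from linear regression of log concentration versus time.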

[3] = system: Fungi; test: log 1/MIC for fungi in mmol/L; assay type: functional
[4] = system: L1210; test: log 1/D125 for the dose (mmol/kg) to give 125%T/C ratio (L1210) in vivo; assay type: functional, Mus musculus
[5] = log 1/anion production.; assay type: functional
[6] = Electrochemically observed pKa (pKred) of aziridines; assay type: physicochemical; conditions: read-out: pKred
[7] = system: B16; test: log 1/D125 or the dose (mmol/kg) to give 125%T/C ratio (B16) in vivo; assay type: functional, Mus musculus
[8] = Partition coefficient (logP); assay type: physicochemical; conditions: octanol/water
In short: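 Micro shake-flask: buffered aqueous compound solution (pH 6.50) shaken with an equal volume of water-saturated 1-octanol at room temperature, 3 × 120 s. Centrifuged 14000g, 15 min. Aqueous phase analysed by RP-HPLC against the unshaken solution (methanol 30, 50 or 70 wt%, 1.0 mL/min, UV 254 nm). Run in duplicate, or quadruplicate if needed.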

[9] = HPLC capacity factor (logK); assay type: ADME
[10] = system: L1210; test: log 1/ID75 for the in vitro clonogenic L1210 assay with ID75 in umol/L; assay type: functional, Mus musculus
[11] = log 1/LD50 for LD50 (mmol/kg); assay type: ADME
[12] = system: Nucleic Acid; test: DNA cross link ratio at pH=5.0 and 50 umol/L compound; assay type: functional

Compound	E 1/2 [1]	Log Kobs [2]	Log 1/MIC (mM L-1) [3]	Log 1/D125 (L1210) (mM kg-1) [4]	pKa [6]	Log 1/D125 (mM kg-1) [7]	logP [8]	Log K [9]	Log 1/ID75 (uM L-1) [10]	other results
CC1CN1C1=C(Cl)C(=O)C(N2CC2C)=C(Cl)C1=O (stereo not given)	-0.125	-4.15	1.16	1.16	–	–	–	–	–	Log 1/conc (mM min-1 L-1) [5]: 2.65
C/N=C1C(O)=C(N2CC2C)/C(=N\C)C(O)=C\1N1CC1C (stereo not given)	-0.4	–	–	2.19	9.3	2.33	–	–	–	–
C/N=C1C=C(O)/C(=N/C)C=C/1O	–	–	–	–	–	–	0.34	-0.611	–	–
NC1=CC(=O)c2ccccc2C1=O	–	–	–	–	–	–	1.88	0.129	–	–
CC1=CC(=O)c2ccccc2C1=O [MENADIONE]	–	–	–	–	–	–	–	0.607	–	–
CC1CN1C1=C(F)C(=O)C(N2CC2C)=C(N2CC2C)C1=O (stereo not given)	-0.195	–	1.18	–	8.2	–	–	–	2.01	Log 1/LD50 (mM kg-1) [11]: 1.45
CC1CN1C1=C(Br)C(=O)C(N2CC2C)=C(Br)C1=O (stereo not given)	–	-3.45	1.28	–	–	–	–	–	0.77	Log 1/conc (mM min-1 L-1) [5]: 2.8
CC1=CC(=O)C=CC1=O [Cresoquinone]	–	–	–	–	–	–	0.73	–	–	–
CCOC(=O)NC1=C(N2CC2C)C(=O)C(NC(=O)OCC)=C(N2CC2C)C1=O (stereo not given)	-0.145	-3.57	–	1.59	8.5	1.94	–	–	–	DNA cross-link ratio [12]: 0.02; Log 1/LD50 (mM kg-1) [11]: 0.69; Log 1/conc (mM min-1 L-1) [5]: 1.26
C/N=C1C(O)=C(N2CC2)/C(=N\C)C(O)=C\1N1CC1	-0.415	–	–	2.49	8.5	3.14	0.13	–	0.32	–
COC1=C(C)C(=O)C(N2CCCC2)=CC1=O	-0.315	–	-0.26	–	–	–	–	–	-1.66	–
CC1=C(N2CC2)C(=O)C(CCO)=C(N2CC2)C1=O	–	-4	0.44	3.37	8.6	3.6	0.18	–	1.51	Log 1/LD50 (mM kg-1) [11]: 1.39; Log 1/conc (mM min-1 L-1) [5]: 0.95
OCC/N=C1C(O)=C(N2CC2)/C(=N\CCO)C(O)=C/1N1CC1	-0.385	-2.8	–	3.39	9.5	3.94	–	–	0.42	–
O=C1C=C(Br)C(=O)c2ccccc21 [2-Bromo-1,4-naphthoquinone]	–	–	–	–	–	–	–	0.748	–	–
CCOC(=O)NC1=CC(=O)C(NC(=O)OCC)=CC1=O	–	–	0.85	–	–	–	–	–	0.09	–
O=C1C=C(Cl)C(=O)c2ccccc21	–	–	–	–	–	–	2.15	0.659	–	–
C/N=C1\C=C(O)c2ccccc2C1=O	–	–	–	–	–	–	1.74	0.279	–	–
O=C1C(N2CCCC2)=C(N2CC2)C(=O)C(N2CCCC2)=C1N1CC1	-0.315	–	–	2.07	10.6	2.4	–	–	–	–
CC1=C(N2CC2C)C(=O)C(CCOC(N)=O)=C(N2CC2C)C1=O (stereo not given)	-0.235	-3.67	–	1.89	9.7	2.31	–	–	–	DNA cross-link ratio [12]: 0.13; Log 1/conc (mM min-1 L-1) [5]: 0.56
CC1=C(N2CC2)C(=O)C(Cl)=C(N2CC2)C1=O	-0.197	-4.32	–	1.99	8.5	2.68	–	0.2	2.41	Log 1/conc (mM min-1 L-1) [5]: 2.42
NC1=C(Cl)C(=O)c2ccccc2C1=O	–	–	–	–	–	–	–	0.259	–	–
O=C1C=C(N2CC=CC2)C(=O)C=C1N1CC=CC1	–	–	-0.52	–	–	–	–	–	-1.62	–
O=C1C=C(N2CC=CC2)C(=O)c2ccccc21	–	–	–	–	–	–	–	0.896	–	–
CC1=C(C)C(=O)C(N2CC=CC2)=CC1=O	-0.311	–	-0.17	–	–	–	–	–	-0.71	–
O=C1C(Cl)=C(N2CC2)C(=O)C(Cl)=C1N1CC1	-0.133	-4.7	1.63	–	–	–	–	–	–	Log 1/conc (mM min-1 L-1) [5]: 2.74
CC1=C(C)C(=O)C(C)=C(C)C1=O [DUROQUINONE]	–	–	–	–	–	–	2.12	0.776	–	–
